# Results pooled from the literature.
# Each line is one published result; the experiments were not run side by side.
# Mode: inhibitor
# CDK2: Cyclin-dependent kinase 2 (CDK2, Homo sapiens, UniProt P24941)
# PARP2: Poly [ADP-ribose] polymerase 2 (PARP2, Homo sapiens, UniProt Q9UGN5)
Compound,target,read-out,method,IC50 [nM]
Cc1n[nH]c2ccc3nc(-c4ccc(C(=O)NCCN(C)C)cc4F)c4c(c3c12)CCCC4,CDK2,enzyme activity,,80
CC(=O)N1C(=O)NC(C)=C(C(=O)OCC(C)C)C1c1cccc([N+](=O)[O-])c1 (racemic),"Voltage-dependent L-type calcium channel subunit alpha-1C (Cacna1c, Rattus norvegicus, UniProt P22002)",ion current,patch clamp,1300
CCNc1ccc(C(N)=O)cn1,"Nicotinamide N-methyltransferase (NNMT, Homo sapiens, UniProt P40261)",enzyme activity in cells,,> 31600
CN(C)CCNC(=O)c1ccc(-c2nc3ccc4[nH]ncc4c3c3c2CC(F)(F)CC3)cc1,CDK2,enzyme activity,,109
O=c1[nH]c(=O)c(Cc2cccc(C(F)(F)F)c2)c([C@H]2CC[C@H](c3ccccc3)CC2)[nH]1,"Multidrug and toxin extrusion protein 1 (SLC47A1, Homo sapiens, UniProt Q96FL8)",transporter uptake,,> 8000
Cc1cccc(Cn2nnc3c4ccc(F)cc4c(=O)[nH]c32)c1,PARP2,enzyme activity,,> 10000
NC/C(=C\F)COc1cccc(Cn2c(=S)[nH]c(=O)c3[nH]cnc32)c1,"Sodium channel protein type 5 subunit alpha (SCN5A, Homo sapiens, UniProt Q14524)",ion current,,> 100000
Cc1n[nH]c2ccc3nc(-c4ccc(C(=O)NCCN5CCCC5)cc4)c4c(c3c12)CCCC4,CDK2,enzyme activity,,310
O=c1[nH]c2c(nnn2Cc2ccc(C(F)(F)F)cc2)c2ccc(F)cc12,PARP2,enzyme activity,,> 10000
Cn1cc(C2=C(c3cn(CCCSC(=N)N)c4ccccc34)C(=O)NC2=O)c2ccccc21,"Serine/threonine-protein kinase VRK1 (VRK1, Homo sapiens, UniProt Q99986)",enzyme activity,,644
COc1ccc2c(=O)[nH]c3c(nnn3Cc3ccc(C)cc3)c2c1,PARP2,enzyme activity,fluorescence,> 10000
Cc1n[nH]c2ccc3nc(-c4ccc(C(=O)NCCN(C)C)cc4)c4c(c3c12)CCC(C)(C)C4,CDK2,enzyme activity,,> 1000
